Laboratory results as given in ChEMBL document CHEMBL4513216, “Probing the Open Global Health Chemical Diversity Library for Multistage-Active Starting Points for Next-Generation Antimalarials” (ACS Infect Dis, 2020).

Experiment: Toxicity liver stage against HepG2, at 10uM
Assay type: cell-based
Parameters: test concentration 10 uM, cell line HepG2-A16-CD81EGFP
Details: human, HepG2-A16-CD81EGFP cells; read-out: INHIBITION
Summary of the method: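 Uninfected HepG2-A16-CD81EGFP cells, 3 × 10^3 per well, 1536-well, plated on prespotted compound at 10 μM final, parasite-free screening media added to match infected plates; puromycin 10 μM positive, DMSO 0.5% negative; run in parallel with 48 h PbLuc assay at 37 °C, 5% CO2; viability by CellTiter-Glo luminescence, normalized to controls.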

| Structure (SMILES) | cytotoxicity at 10 µM [%] |
| --- | --- |
| CC(C)(C)[S+]([O-])CCNC(=O)c1ccc(Cl)c2cccnc12 (stereo not given) | -44.5 |
| Cc1ccc(C2NC(=O)c3cc(C(C)C)sc3N2)cc1 (stereo not given) | 7.96 |
| CN1CC(Nc2ccc(Br)cc2C#N)CCC1=O (stereo not given) | 8.25 |
| CO[C@H]1CCN(Cc2nccs2)C[C@@H]1Cc1ccccc1 | -71.9 |
| c1cc(CN2CCC(c3nnc4n3CCCCC4)CC2)c2c(c1)OCO2 | -3.14 |
| c1coc(CN2C[C@@H]3OCCN(CC4CCCO4)[C@@H]3C2)c1 (stereo not given in full) | -83.1 |
| Cc1cnn(CCCn2c(C)cc(C(F)(F)F)cc2=O)c1 | 0.529 |
| Cc1cc2nc(-c3ccccc3)cc(NCC3CCS(=O)(=O)C3)n2n1 (stereo not given) | 1.38 |
| O=C(CC1CCCC1)N1CCn2cc(Cn3cccn3)nc2C1 | -75.4 |
| Cc1nc2cc(O)nn2c(C)c1CCC(=O)NCCc1ccccc1 | -6.65 |
| O=C(c1ccsc1)N1CCC(Nc2cccnn2)CC1 | -7.58 |
| NC(=O)CN1CCCC(C(=O)N2CCC(O)(Cc3ccccc3)CC2)C1 (stereo not given) | -7.36 |
| Cc1nc(C)n(C2CCCN(C(=O)CCCNc3ncccn3)C2)n1 (stereo not given) | -4.26 |
| CC(NC(=O)CN1C=Nc2ccccc2S1(=O)=O)c1ccccc1 (stereo not given) | -0.476 |
| O=C(Cn1nc2ccccc2n1)N1CCCC(O)(CN2CCCC2)C1 (stereo not given) | -10.4 |
| Cc1cnc(C(=O)N2CCN(c3ncc4c(n3)CCOC4)CC2)cn1 | 4.91 |
| NC(=O)C1CCN(c2nc3nccc(-c4ccncc4)c3c(=O)[nH]2)CC1 | 6.09 |
| Cc1noc([C@H]2CC[C@@H]3[C@@H](CCN3S(=O)(=O)C3CC3)O2)n1 | -1.98 |
| CCC(C)(COc1ncccc1Cl)NCC(=O)Nc1ccc(Br)cn1 (stereo not given) | -2.89 |
| O=C(CCn1ccc2ccccc21)N1CCN(Cc2cccnc2)CC1 | 0.951 |
| Cc1cc2n(n1)CC(CNC1CCN(C3CC3)CC1)CN2 (stereo not given) | 4.16 |
| Cc1ccc2ncccc2c1CN1CC[C@H](N(C)C)[C@H](CCC(=O)O)C1 | -148 |

| Structure (SMILES) | cytotoxicity at 10 µM [%] |
| --- | --- |
| CCN(Cc1cccc2c1OCO2)CC1CCCO1 (stereo not given) | 3.18 |
| CC(=O)Nc1ncc(S(=O)(=O)Nc2ccccc2)s1 | 6.72 |
| O=C(Cc1c(F)cccc1Cl)Nc1cc(N2CCOCC2)ncn1 | 3.36 |
| Cc1ccsc1CN(C)Cn1nccc1-c1cccnc1 | 7.49 |
| Cc1nc(C(=O)N(C)CC(=O)N(C)C)nn1-c1ccccc1C(C)C | -6.5 |
| Cc1noc(C)c1CN1C[C@H](OCC2CC2)[C@H]2COC[C@H]21 | -5.78 |
| Cc1ccc2c(C)c(C(=O)NCCc3csc(N)n3)oc2c1 | -8.79 |
| Cn1ccnc1CN1C[C@H](N2CCOCC2)[C@@H]2OCCC[C@@H]21 | 7.19 |
| COc1nn(C)cc1C(=O)N1CCC(c2ccccc2)C1 (stereo not given) | -2.18 |
| Cc1csc(CN2CC[C@H]3C[C@H](c4noc(C)n4)O[C@@H]3C2)n1 | -2.97 |
| CC(C)CN1CCCn2nc(CNC(=O)OCc3ccccc3)cc2C1 | 1.04 |
| Cc1noc(C)c1CC(=O)N1CCCC(Cn2ccnc2C)C1 (stereo not given) | -3.6 |
| CC(C)c1nnc(CN2CCCC(Cn3cncn3)C2)o1 (stereo not given) | -3.39 |
| O=S(=O)(Nc1ccccn1)c1cc(Cl)cc2c1OCC2 | 0.38 |
| Cc1ccc(N2CC[C@H](O)[C@@H]2Cc2cnn(C)c2)nn1 | 0.434 |
| NC(=O)CN1CCCN(C(=O)Cc2ccc3c(c2)OCO3)CC1 | 2.96 |
| CC1CCCN(C(=O)c2ccc(N(C)Cc3cnn(C)c3)nc2)C1 (stereo not given) | 2.22 |
| Cc1cccc(CNC(=O)CC2CCN(C(=O)C(C)C)CC2)n1 | 7.45 |
| Cc1ccccc1N1CCCN(C(=O)CC2CN(C(C)C)CCO2)CC1 (stereo not given) | -3.11 |
| COCc1cncc2c1CCN(C(=O)c1ccsc1)C2 | 2.43 |
| CCC(CO)N(Cc1ccsc1)Cc1ccccc1C(=O)O (stereo not given) | -14.4 |
| CC(C(=O)N1CCN(c2ccc(F)cc2)CC1)n1ccnc1 (stereo not given) | 1.05 |

| Structure (SMILES) | cytotoxicity at 10 µM [%] |
| --- | --- |
| Cc1cc(C(=O)N2CCC3(CC2)CC(c2cccnc2)C(=O)N3)no1 (stereo not given) | -133 |
| Cc1csc2c(=O)n3c(nc12)CCN(C(=O)c1cccnc1)CC3 | -2.09 |
| CCN1CCCC(C)(C(=O)NCc2nnnn2-c2ccccc2)C1 (stereo not given) | -17.7 |
| Cc1ncc(CN2CCOC(CNc3cccnn3)C2)s1 (stereo not given) | -19.8 |
| CNc1cc2c(nn1)CCN(C(=O)c1cc(C)no1)C2 | -15.8 |
| CC1=Nc2c(c(=O)[nH]n2C(C)C)C(c2cccc(OC(F)F)c2)S1 (stereo not given) | 8.13 |
| Cc1cnc(C(=O)NC(COCC(C)C)c2ccco2)cn1 (stereo not given) | -19.6 |
| COc1ccc(C(=O)N2CCN(C(=O)CCCc3cn[nH]c3)CC2)cc1 | -5.63 |
| CSc1ccccc1CN1C[C@@H]2CC[C@H]1CN(Cc1[nH]cnc1C)C2 | -8.96 |
| COc1cc(S(=O)(=O)N2CCc3ccc(Cl)cc32)cc(C(=O)O)c1OC | -1.34 |
| Cc1ccncc1C(=O)N1CC[C@@]2(O)CCN(C3CCCCC3)C[C@H]2C1 | -125 |
| CC(C)N(C(=O)Cn1c(-c2ccco2)cc2cccnc21)C(C)C | -4.32 |
| CCc1ncc2c(n1)CN(CC(=O)Nc1nnc(C)s1)CC2 | 2.94 |
| CCc1nc(CN2CCCN(C(=O)C3CCOC3)CC2)cs1 (stereo not given) | 3.09 |
| Cn1cc(C(=O)NC2CCN(C(=O)NCCSC(F)(F)F)CC2)cn1 | 2.36 |
| CCN(Cc1ccco1)C(=O)NCc1nnc2n1CCC2 | -10.3 |
| O=C(Nc1cccnc1)C1CCCN(c2cc(-n3cccn3)ncn2)C1 (stereo not given) | -5.36 |
| CC(C)c1nc(CN(C)C(=O)c2ccc3c(c2)OCC(=O)N3)cs1 | -4.15 |
| CC(=O)N[C@@H]1CN(C(=O)c2cc3ccccc3[nH]2)C[C@H]1c1ccc(C)o1 | -10.2 |
| Cc1ccc(CNC[C@H]2Cn3cc(-c4ccccc4)nc3CO2)cc1 | -9.43 |
| Cc1nn(CC(=O)NCCc2ccncc2)c(=O)n1Cc1ccccc1 | 18.5 |
| Cc1ccc(Sc2nccn(C)c2=O)cc1 | 4.8 |

| Structure (SMILES) | cytotoxicity at 10 µM [%] |
| --- | --- |
| CC(C)NC(=O)N1CCc2ncc(CN3CCOCC3)n2CC1 | 6.28 |
| O=C(NCCN1CCCCCC1=O)c1n[nH]c(=O)c2ccccc12 | -4.38 |
| Cc1cc(Cc2ccc(S(=O)(=O)N3CCCC3)cc2)c(=O)[nH]n1 | 6.47 |
| CC1CCN(C)c2ccccc2N1C(=O)c1ccn(C)c(=O)c1 (stereo not given) | 2.36 |
| Cc1ccc(CN2CCOC(c3cnccn3)C2)s1 (stereo not given) | -2.81 |
| O=C(NCC(=O)N1CCCCC1)c1ccoc1 | -6.07 |
| CCC1CN(CC(=O)NCC(C)C)CCO1 (stereo not given) | 14.4 |
| CCc1cccc(-n2nnc(C(=O)O)c2-c2ccncc2)c1 | 7.77 |
| CCOCCCNC(=O)c1cc(OC)c2ccoc2c1 | 6.51 |
| COCCN1C(=O)[C@@H]2CC[C@H]1CN(c1nccc(C)n1)C2 | 9.73 |
| CNC(=O)c1cn2cc(-c3cccc(Cl)c3)n(CC3CC3)c(=O)c2n1 | -37.4 |
| CC(C)CC(CCO)CNC(=O)N1CCC1(C)C (stereo not given) | -3.25 |
| CS(=O)(=O)CCn1ccc(NC(=O)c2c(F)cccc2F)n1 | 18.2 |
| COc1cc(CNCC(O)c2cccc(F)c2)cc2c1OCO2 (stereo not given) | -6.31 |
| Cc1ccc(CN(CC(=O)NC2CCOCC2)c2ccc(F)cc2)o1 | 1.55 |
| CCC(=O)Nc1cccc(OCC(=O)N2CC=CC2C(C)C)c1 (stereo not given) | -0.115 |
| N[C@@H]1CCN(Cc2ccccc2CS(=O)(=O)c2ccccc2)C[C@H]1O | -2.58 |
| COCCN1C[C@H]2CN(C(=O)C3CC3)CCN2C1=O | 7.37 |
| Cc1nc(CN(C)C2CCN(Cc3ccc(C(N)=O)cc3)C2)no1 (stereo not given) | -12.7 |
| Cc1ccc(CN2CCc3onc(COc4cccnc4)c3C2)s1 | 5.98 |
| COCCN1CCC(c2nc3ccc(NC4CCC4)cn3n2)CC1 | -119 |
| CCOCCC(=O)Nc1cccc(Cl)c1COC | -3.81 |

| Structure (SMILES) | cytotoxicity at 10 µM [%] |
| --- | --- |
| Cc1n[nH]c(=O)c2c(NC(=O)CN3CCOCC3C)oc(C)c12 (stereo not given) | -0.219 |
| Cn1ccnc1CN1CCN(Cc2ccccc2)[C@@H]2CS(=O)(=O)C[C@@H]21 | -3.41 |
| Cn1cc(C(=O)N2CCCC2CCc2ccccc2)cn1 (stereo not given) | 9.84 |
| Cc1cnn(CC2CCCN2C(=O)Cc2ccc(C)nc2)c1 (stereo not given) | -1.64 |
| Cc1nc(NS(=O)(=O)c2cc(Br)ccc2C)no1 | 1.68 |
| Cc1ncccc1OC1(C(=O)NCCNc2ccccc2)CCNCC1 | -12.4 |
| Cc1nccc(CC2COCCN(c3cnccn3)C2)n1 (stereo not given) | 0.933 |
| Cc1cnn(CC2CCCN2C(=O)CCc2nc3ccccc3[nH]2)c1 (stereo not given) | -12.9 |
| CCn1nc(C)c2c1cnn2CC(=O)N1CCN(C)CC1 | 4.92 |
| CC(C)=CCCC(C)CN1CCC(n2cc(C(C)(C)O)nn2)CC1 (stereo not given) | -2.27 |
| Cc1ccc(Oc2c(F)cccc2OC[C@@H](N)CC(C)C)cc1 | -8.94 |
| CN(C)S(=O)(=O)N1C[C@H]2CC[C@@H](C1)N(Cc1cccc(C#N)c1)C2 | 3.62 |
| CCS(=O)(=O)N1CCOC2(CCCN(c3cccc(C#N)c3)C2)C1 (stereo not given) | 0.341 |
| COCC1CC2(CCN(Cc3ccco3)CC2)CN1C(C)C (stereo not given) | 0.0448 |
| CC(C)NC(=O)N1CCN(C(=O)C2CCOCC2)CC2(CNC(=O)C2)C1 (stereo not given) | 0.748 |
| Cc1ccccc1C1CCCN1Cc1ccc(S(=O)(=O)N(C)C)o1 (stereo not given) | -3.42 |
| O=C(Nc1ccccc1OC(F)F)C1=NN(c2ccccc2)C(=O)CN1 | -3.58 |
| CCS(=O)(=O)N1CCC2(CC1)CC[C@@]1(C(=O)N(C)C)CN(C(C)=O)C[C@@H]21 | 6.43 |
| COCC(C)NC(=O)NCCCc1cc(N)n(-c2ccccc2)n1 (stereo not given) | -12.2 |
| COc1ccc(S(=O)(=O)NC(=O)COC2CCCC2)cc1 | -2.55 |
| Cc1nc(-c2ccccc2)ccc1C(=O)N1CCN(CCO)CC1 | -53.9 |
| COCCn1ccc(NCc2sccc2C)n1 | 5.6 |
